≈ marks a conversion by molar mass, not a printed value. Calls of active or inactive are those of the source. The rule behind the calls is not given here.
test system: Pseudomonas aeruginosa; experiment: Inhibition of beta lactamase AmpC in Pseudomonas aeruginosa MUW 700 assessed as potentiation of ceftazidime-induced antibacterial activity by measuring diameter of zone inhibition at 0.3 mg incubated for 18 hrs in presence of 30 ug ceftazidime by CLSI disc diffusion method (Rvb=11 mm); settings: not given
How it was run: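 AmpC combination disc test on Mueller-Hinton agar, following EUCAST guidance and Yagi et al. Inhibition zones were compared between a CAZ-30 disc and a ceftazidime disc plus agent or PBA, each at 0.3 mg per disc. Plates were incubated at 35 °C for 18 h. A zone difference of at least 5 mm was counted as inhibition.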

| Compound | inhibition zone (IZ) [mm] |
| --- | --- |
| C[Si]1(C)OB(O)c2c(F)c3c(c(F)c21)B(O)OC3 | 11 |
| C[Si]1(C)OB(O)c2ccc(B(O)O)cc21 | 18 |

test system: Klebsiella pneumoniae; experiment: Inhibition of beta lactamase KPC-2 in Klebsiella pneumoniae 75 assessed as potentiation of meropenem-induced antibacterial activity by measuring meropenem MIC at 16 mg/L incubated for 18 hrs by broth dilution method (reference value: […] mg/L); settings: not given

| Compound | MIC [µg/mL] |
| --- | --- |
| C[Si]1(C)OB(O)c2c(F)c3c(c(F)c21)B(O)OC3 | 32 |
| C[Si]1(C)OB(O)c2ccc(B(O)O)cc21 | 16 |

test system: Pichia kudriavzevii; experiment: Antifungal activity against Candida krusei ATCC 6258 assessed as decrease in fungal cell growth at 0.78 to 12.5 mg/L incubated for 24 hrs by CLSI broth dilution method; type: functional; settings: ATCC 6258, 24 h
How it was run: (§1)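 Yeast broth dilution in RPMI 1640 with 2% glucose, compounds in DMSO. Yeasts pre-grown on Sabouraud dextrose agar. Growth read after 35 °C, 24 h.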

| Compound | MIC [µg/mL] |
| --- | --- |
| C[Si]1(C)OB(O)c2c(F)c3c(c(F)c21)B(O)OC3 | > 400 |
| C[Si]1(C)OB(O)c2ccc(B(O)O)cc21 | 400 (≈ 1800 µM) |

test system: Klebsiella pneumoniae ATCC BAA-1705; experiment: Inhibition of beta lactamase KPC in Klebsiella pneumoniae ATCC BAA 1705 assessed as potentiation of meropenem-induced antibacterial activity by measuring diameter of zone inhibition at 0.3 mg incubated for 18 hrs in presence of 10 ug meropenem by CLSI disc diffusion method (Rvb=[…] mm); settings: not given

| Compound | inhibition zone (IZ) [mm] |
| --- | --- |
| C[Si]1(C)OB(O)c2c(F)c3c(c(F)c21)B(O)OC3 | 12 |
| C[Si]1(C)OB(O)c2ccc(B(O)O)cc21 | 18 |

test system: Enterobacter cloacae; experiment: Antibacterial activity against Enterobacter cloacae DSM 6234 assessed as fold reduction of MIC in presence of efflux pump inhibitor PAbetaN incubated for 18 hrs by broth microdilution method; type: functional; settings: not given
How it was run: (§2)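 MICs determined with and without PAβN at 50 mg/L in Mueller-Hinton broth containing 1 mM MgSO₄. 2-fold serial dilutions per CLSI. Fold change taken from the paired MICs after 35 °C, 18 h.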

| Compound | fold change (FC) |
| --- | --- |
| C[Si]1(C)OB(O)c2c(F)c3c(c(F)c21)B(O)OC3 | 8 |
| C[Si]1(C)OB(O)c2ccc(B(O)O)cc21 | 16 |

test system: Escherichia coli; experiment: Antibacterial activity against Escherichia coli ATCC 25922 measured after 18 hrs by CLSI broth dilution method; type: functional; settings: ATCC 25922, 18 h
How it was run: (§3)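 Broth MIC in Mueller-Hinton II broth following CLSI, compounds dissolved in DMSO. Strains subcultured twice on tryptic soy agar before testing. Growth read after 35 °C, 18 h.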

| Compound | MIC [µg/mL] |
| --- | --- |
| C[Si]1(C)OB(O)c2c(F)c3c(c(F)c21)B(O)OC3 | 200 (≈ 741 µM) |
| C[Si]1(C)OB(O)c2ccc(B(O)O)cc21 | > 400 |

test system: Klebsiella pneumoniae; experiment: Inhibition of beta lactamase KPC-3 in Klebsiella pneumoniae 81 assessed as potentiation of ceftazidime-induced antibacterial activity by measuring ceftazidime MIC at 16 mg/L incubated for 18 hrs by broth dilution method (reference value: >[…] mg/L); settings: not given

| Compound | MIC [µg/mL] |
| --- | --- |
| C[Si]1(C)OB(O)c2c(F)c3c(c(F)c21)B(O)OC3 | 64 |
| C[Si]1(C)OB(O)c2ccc(B(O)O)cc21 | 64 |

test system: Saccharomyces cerevisiae; experiment: Antifungal activity against Saccharomyces cerevisiae ATCC 9763 diameter of zone inhibition incubated for 24 hrs by CLSI disc diffusion method; type: functional; settings: not given
How it was run: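 Disc-diffusion run on Mueller-Hinton II agar with 2% glucose and 0.5 mg/L methylene blue, using compounds in DMSO. Yeast was precultured on Sabouraud dextrose agar (24–48 h, 30 °C). Zones read after 24 h at 35 °C.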

| Compound | diameter of the inhibition zone (DIZ) |
| --- | --- |
| C[Si]1(C)OB(O)c2c(F)c3c(c(F)c21)B(O)OC3 | inactive |
| C[Si]1(C)OB(O)c2ccc(B(O)O)cc21 | inactive |

test system: Escherichia coli; experiment: Inhibition of beta lactamase KPC-3 in Escherichia coli 82 TR assessed as potentiation of ceftazidime-induced antibacterial activity by measuring ceftazidime MIC at 16 mg/L incubated for 18 hrs by broth dilution method (reference value: […] mg/L); settings: not given

| Compound | MIC [µg/mL] |
| --- | --- |
| C[Si]1(C)OB(O)c2c(F)c3c(c(F)c21)B(O)OC3 | 32 |
| C[Si]1(C)OB(O)c2ccc(B(O)O)cc21 | 32 |

test system: not listed separately; experiment: Cytotoxicity against human MRC5 cells assessed as cell viability at 8 ug/ml incubated for 72 hrs by MTT assay; type: cell-based; settings: read-out: Activity
How it was run: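 MRC-5 pd30 human fibroblasts grown in MEM with 10% FBS, 2 mM L-glutamine, penicillin/streptomycin and 1% non-essential amino acids at 37 °C, 5% CO2. Exponentially growing cells trypsinized and seeded at 8×10^3 cells/well, then dosed 18 h later with 2-fold dilutions (0.5% DMSO final) for 72 h. MTT (1 mg/ml final) added for 1 h at 37 °C, formazan dissolved in DMSO, OD read at 570 nm. Four replicates, expressed as % viable versus control.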

| Compound | viability at 72 h, 8 ug/ml [%] |
| --- | --- |
| C[Si]1(C)OB(O)c2ccc(B(O)O)cc21 | 126 |

test system: Serratia marcescens; experiment: Antibacterial activity against Serratia marcescens ATCC 13880 assessed as fold reduction of MIC in presence of efflux pump inhibitor PAbetaN incubated for 18 hrs by broth microdilution method; type: functional; settings: not given; how it was run: as §2

| Compound | fold change (FC) |
| --- | --- |
| C[Si]1(C)OB(O)c2c(F)c3c(c(F)c21)B(O)OC3 | 16 |
| C[Si]1(C)OB(O)c2ccc(B(O)O)cc21 | 2 |

test system: Staphylococcus aureus; experiment: Bactericidal activity against Staphylococcus aureus ATCC 6538P measured after 18 hrs by CLSI broth dilution method; type: functional; settings: not given
How it was run: (§4)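 Strains stored at -80 °C and subcultured twice on tryptic soy agar before testing. Compounds dissolved in DMSO. […] MBC then determined per CLSI recommendations.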

| Compound | MBC [µg/mL] |
| --- | --- |
| C[Si]1(C)OB(O)c2ccc(B(O)O)cc21 | 200 (≈ 901 µM) |

test system: Stenotrophomonas maltophilia; experiment: Antibacterial activity against Stenotrophomonas maltophilia ATCC 13637 assessed as diameter of zone inhibition measured after 18 hrs by CLSI disc diffusion method; type: functional; settings: not given
How it was run: (§5)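 Disc diffusion on Mueller-Hinton II agar. Compounds dissolved in DMSO. Strains stored at -80 °C and subcultured twice on tryptic soy agar before testing. Inhibition zones read after 35 °C, 18 h.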

| Compound | diameter of the inhibition zone (DIZ) [mm] |
| --- | --- |
| C[Si]1(C)OB(O)c2c(F)c3c(c(F)c21)B(O)OC3 | 15 |
| C[Si]1(C)OB(O)c2ccc(B(O)O)cc21 | 12 |

test system: Candida tropicalis; experiment: Antifungal activity against Candida tropicalis IBA 171 assessed as decrease in fungal cell growth at 0.78 to 12.5 mg/L incubated for 24 hrs by CLSI broth dilution method; type: functional; settings: IBA 171, 24 h; how it was run: as §1

| Compound | MIC [µg/mL] |
| --- | --- |
| C[Si]1(C)OB(O)c2c(F)c3c(c(F)c21)B(O)OC3 | > 400 |
| C[Si]1(C)OB(O)c2ccc(B(O)O)cc21 | 200 (≈ 901 µM) |

test system: Enterococcus faecalis; experiment: Bactericidal activity against Enterococcus faecalis ATCC 29212 measured after 18 hrs by CLSI broth dilution method; type: functional; settings: ATCC 29212, 18 h; how it was run: as §4

| Compound | MBC [µg/mL] |
| --- | --- |
| C[Si]1(C)OB(O)c2ccc(B(O)O)cc21 | 400 (≈ 1800 µM) |

test system: Staphylococcus epidermidis; experiment: Bactericidal activity against Staphylococcus epidermidis ATCC 12228 measured after 18 hrs by CLSI broth dilution method; type: functional; settings: ATCC 12228, 18 h; how it was run: as §4

| Compound | MBC [µg/mL] |
| --- | --- |
| C[Si]1(C)OB(O)c2ccc(B(O)O)cc21 | 100 (≈ 451 µM) |

test system: Enterobacter cloacae; experiment: Antibacterial activity against Enterobacter cloacae DSM 6234 assessed as diameter of zone inhibition measured after 18 hrs by CLSI disc diffusion method; type: functional; settings: not given; how it was run: as §5

| Compound | diameter of the inhibition zone (DIZ) |
| --- | --- |
| C[Si]1(C)OB(O)c2c(F)c3c(c(F)c21)B(O)OC3 | 17 mm |
| C[Si]1(C)OB(O)c2ccc(B(O)O)cc21 | inactive |

test system: Candida albicans; experiment: Antifungal activity against Candida albicans ATCC 90028 assessed as decrease in fungal cell growth at 0.78 to 12.5 mg/L incubated for 24 hrs by CLSI broth dilution method; type: functional; settings: ATCC 90028, 24 h; how it was run: as §1

| Compound | MIC [µg/mL] |
| --- | --- |
| C[Si]1(C)OB(O)c2c(F)c3c(c(F)c21)B(O)OC3 | > 400 |
| C[Si]1(C)OB(O)c2ccc(B(O)O)cc21 | 400 (≈ 1800 µM) |

test system: Saccharomyces cerevisiae; experiment: Antifungal activity against Saccharomyces cerevisiae ATCC 9763 assessed as decrease in fungal cell growth at 0.78 to 12.5 mg/L incubated for 24 hrs by CLSI broth dilution method; type: functional; settings: ATCC 9763, 24 h
How it was run: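 Yeast strain subcultured on Sabouraud dextrose agar for 24–48 h at 30 °C before testing. Compounds dissolved in DMSO.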

| Compound | MIC [µg/mL] |
| --- | --- |
| C[Si]1(C)OB(O)c2c(F)c3c(c(F)c21)B(O)OC3 | > 400 |
| C[Si]1(C)OB(O)c2ccc(B(O)O)cc21 | 100 (≈ 451 µM) |

test system: Pseudomonas aeruginosa; experiment: Inhibition of beta lactamase VIM in Pseudomonas aeruginosa 698 assessed as potentiation of ceftazidime-induced antibacterial activity by measuring ceftazidime MIC at 16 mg/L incubated for 18 hrs by broth dilution method (reference value: […] mg/L); settings: not given

| Compound | MIC [µg/mL] |
| --- | --- |
| C[Si]1(C)OB(O)c2c(F)c3c(c(F)c21)B(O)OC3 | 64 |
| C[Si]1(C)OB(O)c2ccc(B(O)O)cc21 | 64 |

test system: Pseudomonas aeruginosa; experiment: Antibacterial activity against Pseudomonas aeruginosa ATCC 27853 assessed as diameter of zone inhibition measured after 18 hrs by CLSI disc diffusion method; type: functional, organism-based; settings: not given; how it was run: as §5

| Compound | diameter of the inhibition zone (DIZ) |
| --- | --- |
| C[Si]1(C)OB(O)c2c(F)c3c(c(F)c21)B(O)OC3 | inactive |
| C[Si]1(C)OB(O)c2ccc(B(O)O)cc21 | inactive |

test system: Pseudomonas aeruginosa; experiment: Antibacterial activity against Pseudomonas aeruginosa ATCC 27853 assessed as fold reduction of MIC in presence of efflux pump inhibitor PAbetaN incubated for 18 hrs microdilution method; type: functional; settings: not given; how it was run: as §2

| Compound | fold change (FC) |
| --- | --- |
| C[Si]1(C)OB(O)c2c(F)c3c(c(F)c21)B(O)OC3 | 8 |
| C[Si]1(C)OB(O)c2ccc(B(O)O)cc21 | 2 |

test system: Acinetobacter baumannii; experiment: Antibacterial activity against Acinetobacter baumannii ATCC 19606 assessed as fold reduction of MIC in presence of efflux pump inhibitor PAbetaN incubated for 18 hrs by broth microdilution method; type: functional; settings: not given; how it was run: as §2

| Compound | fold change (FC) |
| --- | --- |
| C[Si]1(C)OB(O)c2c(F)c3c(c(F)c21)B(O)OC3 | 8 |
| C[Si]1(C)OB(O)c2ccc(B(O)O)cc21 | 2 |

test system: Staphylococcus epidermidis; experiment: Antibacterial activity against Staphylococcus epidermidis ATCC 12228 measured after 18 hrs by CLSI broth dilution method; type: functional; settings: ATCC 12228, 18 h; how it was run: as §3

| Compound | MIC [µg/mL] |
| --- | --- |
| C[Si]1(C)OB(O)c2c(F)c3c(c(F)c21)B(O)OC3 | 6.25 (≈ 23.2 µM) |
| C[Si]1(C)OB(O)c2ccc(B(O)O)cc21 | 50 (≈ 225 µM) |

Source: ChEMBL document CHEMBL4346672, “Antimicrobial and KPC/AmpC inhibitory activity of functionalized benzosiloxaboroles” (Eur J Med Chem, 2019)
